NR2E3 ag-1 = activates human photoreceptor nuclear receptor NR2E3. inhibition of corepressor binding, % at 4.78 µM. 0.12% of 320,000 active. Q9Y5X4. GST-NR2E3/biotin-RetCOR TR-FRET, 1536-well;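 active = percent inhibition above the cutoff of mean plus 3 SD of all tested compounds, set per screening campaign, cut at about 20% in these data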;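 also: 0% = DMSO wells and 100% = biotin wells as full block of FRET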
Target sequence (Q9Y5X4 whole entry, looked up): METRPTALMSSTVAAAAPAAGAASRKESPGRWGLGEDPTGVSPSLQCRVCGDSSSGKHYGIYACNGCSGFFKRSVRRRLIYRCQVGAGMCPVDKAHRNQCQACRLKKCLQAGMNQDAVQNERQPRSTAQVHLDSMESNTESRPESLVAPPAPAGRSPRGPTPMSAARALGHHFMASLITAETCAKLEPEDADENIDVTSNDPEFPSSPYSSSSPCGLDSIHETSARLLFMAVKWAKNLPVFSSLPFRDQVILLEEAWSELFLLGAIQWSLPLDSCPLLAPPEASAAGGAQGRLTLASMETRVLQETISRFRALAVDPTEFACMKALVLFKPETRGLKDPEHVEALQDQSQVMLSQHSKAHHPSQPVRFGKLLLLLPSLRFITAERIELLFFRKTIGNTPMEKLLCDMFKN
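Material: NR2E3–RetCOR corepressor complex | Quantity: 1.35 nM GST-tagged NR2E3 final | Schedule: 5 h at 4 °C | Replication: Singlicate compound wells | Reagent: RetCOR corepressor, biotinylated, 7 nM | Controls: Biotin wells as high control, 0.6% DMSO wells as low control | Signal: TR-FRET, Eu(K)-anti-GST donor, streptavidin-D2 acceptor, ex 340, em 617/671 nm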
NR1D1 modulator = modulates human Rev-erb alpha binding to DNA; P20393; Rev-erbα–FITC-DNA binding, fluorescence polarization, 90 min; 0.79% of 370,000 active; activity, % at 10 µM; AID 1259318;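 active = activity above about 14%, limit read from the data; passing the limit was not always enough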;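 also: 0% = DMSO wells with 35 nM protein and 100% = DMSO wells with 750 nM protein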
NR2E3 ag-2 = human photoreceptor-specific nuclear receptor agonism | AID 602229 | CHO-S Gal4-NCOR/VP16-NR2E3 two-hybrid, luciferase | inhibition of corepressor binding, % at 3.98 µM | 0.35% of 360,000 active | Q9Y5X4;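 active = inhibition above the mean of all tested compounds plus 3 SD, cut at about 70% in these data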;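 also: 0% = DMSO with NR2E3 transfected cells and 100% = cells lacking NR2E3 construct; higher means lower luciferase signal from less NR2E3 corepressor binding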
PG9 Ab binder = small molecules binding HIV-1 gp120 antibody PG9; TR-FRET gp120-PG9 antibody binding; inhibition, % at 6.7 µM; 0.43% of 360,000 active; AID 624416; in the data active = inhibition above about 8.5%
NR2E3 ag confirm = NR2E3 agonism confirmed in two-hybrid assay | shares compounds with NR2E3 ag-2 | CHO-S mammalian two-hybrid NR2E3-NCOR, luciferase luminescence | inhibition, % at 3.98 µM | 51% of 2,300 active | AID 624378;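 active = average inhibition above a cutoff equal to the mean inhibition of all tested compounds plus one SD, cut at about 70% in these data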;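 also: 0% = DMSO in NR2E3 cells and 100% = DMSO in cells lacking NR2E3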
VP16 counter = counter-screen for NR2E3 agonists: GAL4-VP16 reporter inhibitors. shares compounds with NR2E3 ag-2. CHO-S GAL4-VP16 luciferase reporter, luminescence. inhibition, % at 3.98 µM. 29% of 2,300 active. AID 624379;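 active = mean inhibition above a cutoff equal to the average over all tested compounds plus one standard deviation, cut at about 70% in these data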;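 also: luciferase from a UAS reporter driven by GAL4-VP16 transactivation; 0% = DMSO with VP16-transfected cells and 100% = DMSO with cells lacking VP16; higher means less reporter light so more repression of VP16 activity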
Active calls of the source: *; nt = no result given. Hits are enriched below; roughly 1.4% of the tested compounds scored in any of these assays.

SMILES	NR2E3 ag-1	NR1D1 modulator	NR2E3 ag-2	PG9 Ab binder	NR2E3 ag confirm	VP16 counter
Cc1ccccc1C(=O)Nc1ccc(C(=O)NNC(=O)CCCOc2ccc(Cl)cc2Cl)cc1	2.7	0.0	-15.7	-0.3	nt	nt
COc1ccc2nc(C(c3ccc(C)cc3)n3c(-c4ccccc4Br)nc4ccccc43)[nH]c2c1 (stereo not drawn)	nt	-0.3	-143.7	0.6	nt	nt
Cc1cc(NC2CCCCC2)nc(NCc2ccccc2)n1	1.5	-5.7	75.0*	-1.7	91.7*	75.7*
CCOC(=O)CSc1nc(-c2ccccn2)ncc1OC	-4.0	0.0	-14.0	-1.5	nt	nt
CN(C)c1ncnc2c1nnn2C1OC(CO)C(O)C1O (stereo not drawn)	nt	-2.9	88.8*	-0.7	-8.7	60.8
O=C(CCN1C(=O)/C(=C/c2ccccc2F)SC1=S)NCCCN1CCOCC1	-0.4	8.5	11.1	-2.6	nt	nt
O=C(Nc1ccc(Cl)cn1)c1ccc2c(Cl)c3c(nc2c1)CCC3	0.5	-1.8	-10.1	1.2	nt	nt
CCOc1ccc(C(=O)Nc2ccc(N3CCN(C(C)=O)CC3)cc2)cc1[N+](=O)[O-]	1.3	-0.1	-14.6	-3.7	nt	nt
CC(=NNC(=S)SCc1ccccc1)c1ccccn1	nt	4.1	65.4	-2.8	11.0	28.5
O=NN(CCc1ccncc1)c1ccc(OCc2ccccc2)cc1	-0.3	-2.1	85.8*	0.3	95.4*	84.8*
CS(=O)(=O)c1ccc2nc(NC(=O)Nc3ccc(Cl)c(Cl)c3)sc2c1	7.9	7.7	-15.6	-1.3	nt	nt
CCOC(=O)c1ccc(O)c(-n2cc3c(c2-c2ccccc2)c(=O)n(C)c(=O)n3C)c1	nt	-1.9	9.9	-1.2	nt	nt
CC(O)CC(C(=O)NNc1ccccc1)C(=O)NNc1ccccc1 (stereo not drawn)	5.4	-2.8	63.3	-1.6	41.2	9.8
Cc1ccc(OCc2cc(C(=O)N3CCCCCCC3)no2)cc1C	3.9	5.5	-64.6	-1.4	nt	nt
Cc1cccc(NC2=C/C(=N/S(=O)(=O)c3cccs3)c3ccccc3C2=O)c1	0.0	-3.3	-6.4	-2.4	nt	nt
Cc1cccc(NC(=S)N/N=C(\c2ccccc2)C(C)C)c1	4.3	-1.5	65.3	0.5	19.7	-49.9
Cc1ccc(CNC[C@@]23CO[C@H](c4ccc(Cl)cc4)N2[C@@H](c2ccc(Cl)cc2)SC3)o1	nt	4.7	nt	nt	nt	nt
Cc1cc(Cn2nnc3ccccc32)c(O)c(C(C)(C)C)c1	1.6	-1.6	80.3*	0.0	19.4	34.9
O=C(O)CCSc1nc2ccccc2s1	2.3	3.5	53.6	1.1	52.7	66.6
O=C1C[C@@H](O)[C@H](O)c2cccc(O)c21	nt	-5.8	nt	nt	nt	nt
CCCCCC(=O)N/N=C(\C)c1ccccn1	3.8	1.9	-16.5	-2.6	nt	nt
Cc1ccc(C)c(NC(=O)c2ccccc2NS(=O)(=O)c2cc([N+](=O)[O-])ccc2C)c1	0.7	-0.5	85.5*	-0.7	99.3*	89.0*
Cc1cccc(C)c1NC(=O)C1c2ccccc2OCC(=O)N1Cc1ccccc1 (stereo not drawn)	nt	-1.3	9.8	0.9	nt	nt
CCOc1ccc(S(=O)(=O)Nc2ccc3c(c2)n(C)c(=O)n3C)cc1	3.1	1.9	73.9*	-0.3	62.2	59.1
CC(Oc1ccc(Cl)cc1Cl)c1nc(-c2ccc(NC(=O)c3cccnc3)cc2)no1 (stereo not drawn)	0.0	-1.5	14.8	-2.8	nt	nt
Cc1ccccc1OCC(=O)N1N=C(C(F)(F)F)CC1(O)C(C)(C)C (stereo not drawn)	0.4	-9.5	-26.2	0.5	nt	nt
O=C(c1cc(COc2ccc3ncccc3c2)on1)N1CCCCCC1	-1.6	-8.3	71.4*	-0.4	95.2*	75.9*
CCc1ccc(NC(=O)C2CCN(S(=O)(=O)c3ccc4c(c3)NC(=O)C(C)S4)CC2)cc1 (stereo not drawn)	0.3	3.2	11.9	-0.7	nt	nt
CC(=O)OCC(=O)Nc1ccc([N+](=O)[O-])cc1Cl	2.1	-7.3	-20.6	-2.6	nt	nt
OCC1OC(n2ccc3c2ncn2ncnc32)C(O)C1O (stereo not drawn)	nt	4.7	57.5	-3.1	7.5	12.6

Source: PubChem BioAssay
